Tested on: MS2 coat protein
Test: apparent Kd, MS2 coat protein; higher = weaker binding; RNA-MaP array; FMN 200 µM where present
Summary of the method: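 The apparent Kd is the median of filtered binding-curve fits, one per cluster, to green signal normalised to red-channel RNA signal and control-cluster median Fmax. The clusters were on Illumina sequencing chips, and stalled E. coli RNA polymerase had transcribed the designs on them. Titration used SNAP-549-labelled MS2 coat protein from 0.7 or 1.5 nM, doubling to 3 µM, without and then with constant ligand, in 100 mM Tris-HCl pH 7.5, 80 mM KCl, 4 mM MgCl2, BSA, DTT, yeast tRNA and Tween-20.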

[1] = designed as: OFF switch for flavin mononucleotide, no ligand
[2] = ligand present: flavin mononucleotide, designed as: OFF switch for flavin mononucleotide
[3] = designed as: ON switch for flavin mononucleotide, no ligand
[4] = ligand present: flavin mononucleotide, designed as: ON switch for flavin mononucleotide

| Sequence | apparent Kd [1] [µM] | apparent Kd [2] [µM] | apparent Kd [3] [µM] | apparent Kd [4] [µM] |
| --- | --- | --- | --- | --- |
| AAUUGAAACGUAGGAUAUCGCACUAAUUUUAAACGAGAAGGACGUACAUGAGGAUCACCCAUGUUAAAUGGUGUAGAUUAGAUG | 0.156 | 0.692 | – | – |
| CAGUACUGAGGAUAUACAUGAGGAUCACCCAUGUCCCAAAAGUAGGAUACUACUAUUAGUAGAAGGCAGUACUG | 0.0374 | 0.323 | – | – |
| UCGGCGCGAGGAUAUACGUUUGCUUUUUUUUGUUUUUGUGUACAUGAGGAUCACCCAUGUAGAAGGCGCGCCGC | 0.0181 | 0.0249 | – | – |
| AAGAAGUGAGGAUAUGUCUGUGCGAAAAAAAAAAAGUGCAGACAGAAGGCACAUGAGGAUCACCCAUGUCAAAA | 0.0255 | 0.0371 | – | – |
| GCCAGAGGAGGAUAUCUAAUAUAUCACAUGAGGAUCACCCAUGUCCAGCGAAAGCUGGAGGGAGAAGGCCUCUGGC | 0.149 | 0.0298 | – | – |
| AAAAGGUCAGGAUAUCGGCGCGGUUGGGAGGCAGGUCCGCGCGAGAAGGGACAUGAGGAUCACCCAUGUUAAAA | 0.0292 | 0.0324 | – | – |
| UAAGCCGGGUCUGCAUGAGCUUACAUGAGGAUCACCCAUGUAAGAAGGGACGCUACGUUAUAGUGUCAGGAUAUUGCGAACGGG | 0.00515 | 0.00566 | – | – |
| AAAAUGUGAGGAUAUCCGAAGGCGUCUGAUAGACGAGGCUAGGAGAAGGCACAUGAGGAUCACCCAUGUAAAAA | 0.0466 | 0.0951 | – | – |
| GUUAGGCAUGUAGGAUAUCCAUUGCGUCGCGUUGGAGAAGGGCAGCACACAUGAGGAUCACCCAUGUGGUCUCCCAUGAUGUGU | 0.215 | 0.254 | – | – |
| UAUAUGUCAGGAUAUUAGUUGUGGACGAAUAAGACUUCUGCUGAGAAGGGACAUGAGGAUCACCCAUGUUCCUC | 0.0158 | 0.0194 | – | – |
| GUAGCAUACGGAGGAUAUGUAGGAUCUACAUGAGGAUCACCCAUGUCAAGGACAGAAGGCCGUAUGCUACAAGAGCGAAAGCUC | – | – | 0.0116 | 0.00579 |
| AGCGUGGAGACAGGAUAUGAGAAUAGAUAGAAAUCAGAAGGGUCACAUGAGGAUCACCCAUGUAAAGUCUUGAGGAUGAGUGAU | 0.0865 | 0.208 | – | – |
| GUAUAUAGUGUGAGGAUAUGCUGGUCCUUGGAUCAGCAGAAGGCACAUGAGGAUCACCCAUGUAGUUUAUUUUG | 0.0184 | 0.0657 | – | – |
| AGGAAACAUGAGGAUCACCCAUGUAAAAGGUGGUUAGGAUAUGCGAAAAGAAAAAGAAAAGCAGAAGGGACAAGAA | – | – | 0.487 | 0.485 |
| UGAUCGAAAGAUCAUAGAUUCUGCUAGGAUAUGCAGAAGUUUCGAUUUACAUGAGGAUCACCCAUGUAGAAGGAGUAGAGUCUA | 0.00612 | 0.00654 | – | – |
| UGUCCAUAGCAGAAGGCAUGUCAAAAGACAUGAGGAUCACCCAUGUAAGCAUGAGGAUAUGCUAUGGACUAAGAGCGAAAGCUC | 0.00914 | 0.00578 | – | – |
| UAUCAAUUUAUGGGUUUAGAUUAUGAGGAUAUCAUUUUUUUAUACAUGAGGAUCACCCAUGUUACUGAGAAGGCAUAAUUAAUA | – | – | 0.0174 | 0.00621 |
| UAGUAGAUCCGAGGAUAUACAAUCCGGAAACGGUACAUGAGGAUCACCCAUGUAGAAGGCGGAUCUACAGGUACUAAAGUACCG | 0.00619 | 0.00918 | – | – |
| AGAGAUACGCUCGUCGGAAAGCGACAUGAGGAUCACCCAUGUAGAAGGCGAUGCGCAACUCGCAUUGAGGAUAUAUAGUGCAGC | 0.00651 | 0.00665 | – | – |
| CGGUACUUAGGAUAUACAUGAGGAUCACCCAUGUAGAGAAGGUGGGUGCCGUCCUGUAGUAGAAGGAAGAAUCG | 0.0469 | 0.0558 | – | – |
